Values after ≈ are worked out from the molar mass of the structure shown.
Legend:
HOP-62 = experiment: Antitumor activity against HOP62 cells; format: functional; conditions: Homo sapiens
Vibrio = experiment: Antibacterial activity against Vibrio species after 18 hrs; format: functional
Summary of the method: (§1)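 Disc diffusion (Kirby–Bauer) on Mueller-Hinton agar inoculated with fresh bacteria at 1-5 × 10^4 cfu mL-1. Compounds were dissolved in DMF at a range of concentrations, and discs were placed in triplicate. Plates were incubated at 30 °C for 18 h. MIC was taken as the lowest concentration giving no visible bacterial growth on the plate.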

[1] = Antitumor activity against MALME 3M cells; format: functional; conditions: Homo sapiens
MOLT-4 = experiment: Antitumor activity against MOLT4 cells; format: functional; conditions: Homo sapiens
SK-OV-3 = experiment: Antitumor activity against SKOV3 cells; format: functional; conditions: Homo sapiens
Summary of the method: (§2)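 Tested in the NCI 60-human-tumour-cell-line panel at five concentrations, in 10-fold dilutions from 10^-4 to 10^-8 M. Three parameters were taken from the dose-response data, each as log10 of the molar concentration: GI50 (50% net growth inhibition), TGI (total growth inhibition) and LC50 (50% net cell death).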

HCC 2998 = experiment: Antitumor activity against HCC2998 cells; format: functional; conditions: Homo sapiens
HCT-15 = experiment: Antitumor activity against HCT15 cells; format: functional; conditions: Homo sapiens
MCF7 = experiment: Antitumor activity against MCF7 cells; format: functional; conditions: Homo sapiens
786-0 = experiment: Antitumor activity against 786-0 cells; format: functional; conditions: Homo sapiens
SNB-19 = experiment: Antitumor activity against SNB19 cells; format: functional; conditions: Homo sapiens; summary of the method: as §2
CAKI-1 = experiment: Antitumor activity against CAKI1 cells; format: functional; conditions: Homo sapiens
A549 = experiment: Antitumor activity against A549 cells; format: functional; conditions: Homo sapiens
SR = experiment: Antitumor activity against SR cells; format: functional; conditions: Homo sapiens; summary of the method: as §2
HCT-116 = experiment: Antitumor activity against HCT116 cells; format: functional; conditions: Homo sapiens
SF-295 = experiment: Antitumor activity against SF295 cells; format: functional; conditions: Homo sapiens
[2] = Antitumor activity against LOX IMV1 cells; format: functional; conditions: Homo sapiens
[3] = Antitumor activity against HL60 (TB) cells; format: functional, HL-60(TB); conditions: Homo sapiens, HL-60
Summary of the method: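 NCI 60-cell-line in vitro screen (leukaemia subpanel). Compound tested at five 10-fold dilutions from 10^-4 to 10^-8 M. Dose-response parameters: GI50 (concentration giving 50% net growth inhibition), TGI (total growth inhibition) and LC50 (50% net cell death), each reported as log10 of molar concentration.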

SNB-75 = experiment: Antitumor activity against SNB75 cells; format: functional; conditions: Homo sapiens; summary of the method: as §2
MDA-MB-231 = experiment: Antitumor activity against MDA-MB-231 cells; format: functional; conditions: Homo sapiens
SK-MEL-5 = experiment: Antitumor activity against SK-MEL-5 cells; format: functional; conditions: Homo sapiens; summary of the method: as §2
MDA-MB-435 = experiment: Antitumor activity against MDA-MB-435 cells; format: functional; conditions: Homo sapiens
SF-268 = experiment: Antitumor activity against SF268 cells; format: functional; conditions: Homo sapiens
U-251 = experiment: Antitumor activity against U251 cells; format: functional; conditions: Homo sapiens; summary of the method: as §2
Pseudomonas aeruginosa = experiment: Antibacterial activity against Pseudomonas aeruginosa MTCC 424 after 18 hrs; format: functional; conditions: MTCC 424, 18 h; summary of the method: as §1
M14 = experiment: Antitumor activity against M14 cells; format: functional; conditions: Homo sapiens
KM12 = experiment: Antitumor activity against KM12 cells; format: functional; conditions: Homo sapiens
UACC-257 = experiment: Antitumor activity against UACC257 cells; format: functional; conditions: Homo sapiens; summary of the method: as §2
Bacillus subtilis = experiment: Antibacterial activity against Bacillus subtilis MTCC 441 after 18 hrs; format: functional; conditions: MTCC 441, 18 h; summary of the method: as §1
EKVX = experiment: Antitumor activity against EKVX cells; format: functional; conditions: Homo sapiens
HT-29 = experiment: Antitumor activity against HT29 cells; format: functional; conditions: Homo sapiens
[4] = Antitumor activity against NCI-H322 cells; format: functional; conditions: Homo sapiens
A498 = experiment: Antitumor activity against A498 cells; format: functional; conditions: Homo sapiens
Hs-578T = experiment: Antitumor activity against HS578T cells; format: functional; conditions: Homo sapiens
RXF 393 = experiment: Antitumor activity against RXF393 cells; format: functional; conditions: Homo sapiens
ACHN = experiment: Antitumor activity against ACHN cells; format: functional; conditions: Homo sapiens
DU-145 = experiment: Antitumor activity against DU145 cells; format: functional; conditions: Homo sapiens
CCRF-CEM = experiment: Antitumor activity against CCRF-CEM cells; format: functional; conditions: Homo sapiens
OVCAR-8 = experiment: Antitumor activity against OVCAR8 cells; format: functional; conditions: Homo sapiens
COLO 205 = experiment: Antitumor activity against COLO205 cells; format: functional; conditions: Homo sapiens
K562 = experiment: Antitumor activity against K562 cells; format: functional; conditions: Homo sapiens
[5] = read-out: Log LC50 (the source's name) (converted)

## O=C(NNS(=O)(=O)c1ccc(F)cc1)c1cccnc1Nc1ccc(Cl)cc1Cl
HOP-62
  GI50: 30.9 µM
HOP-62; [5]
  CC50: > 100 µM
HOP-62; read-out: Log TGI (converted)
  TGI: 85.1 µM
Vibrio
  MIC: 20 µg/mL (≈ 43.9 µM)
[1]
  GI50: 34.7 µM
[1]; [5]
  CC50: > 100 µM
[1]; read-out: Log TGI (converted)
  TGI: > 100 µM
MOLT-4
  GI50: 22.9 µM
  LC50: > 100 µM
MOLT-4; read-out: Log TGI (converted)
  TGI: > 100 µM
SK-OV-3
  GI50: 38 µM
SK-OV-3; [5]
  CC50: > 100 µM
SK-OV-3; read-out: Log TGI (converted)
  TGI: > 100 µM
HCC 2998
  GI50: 30.2 µM
  LC50: > 100 µM
HCC 2998; read-out: Log TGI (converted)
  TGI: > 100 µM
HCT-15
  GI50: 26.9 µM
  LC50: > 100 µM
HCT-15; read-out: Log TGI (converted)
  TGI: > 83.2 µM
MCF7
  GI50: 31.6 µM
  LC50: > 100 µM
MCF7; read-out: Log TGI (converted)
  TGI: > 100 µM
786-0
  GI50: 22.9 µM
  LC50 (lethal concentration, 50%): > 100 µM
786-0; read-out: Log TGI (converted)
  TGI: 53.7 µM
SNB-19
  GI50: 29.5 µM
SNB-19; [5]
  CC50: > 100 µM
SNB-19; read-out: Log TGI (converted)
  TGI: > 100 µM
CAKI-1
  GI50: 30.9 µM
  LC50: > 100 µM
CAKI-1; read-out: Log TGI (converted)
  TGI: > 100 µM
A549
  GI50: 17.4 µM
  LC50: 97.7 µM
A549; read-out: Log TGI (converted)
  TGI: 40.7 µM
SR
  GI50: 22.9 µM
  LC50: > 100 µM
SR; read-out: Log TGI (converted)
  TGI: 67.6 µM
HCT-116
  GI50: 30.2 µM
  LC50: > 100 µM
HCT-116; read-out: Log TGI (converted)
  TGI: > 100 µM
SF-295
  GI50: 37.2 µM
SF-295; [5]
  CC50: > 100 µM
SF-295; read-out: Log TGI (converted)
  TGI: > 100 µM
[2]
  GI50: 32.4 µM
  LC50: > 100 µM
[2]; read-out: Log TGI (converted)
  TGI: > 100 µM
[3]
  GI50: 25.1 µM
  LC50: > 100 µM
[3]; read-out: Log TGI (converted)
  TGI: 61.7 µM
SNB-75
  GI50: 25.7 µM
SNB-75; [5]
  CC50: > 100 µM
SNB-75; read-out: Log TGI (converted)
  TGI: > 100 µM
MDA-MB-231
  GI50: 28.8 µM
  LC50: > 100 µM
MDA-MB-231; read-out: Log TGI (converted)
  TGI: > 100 µM
SK-MEL-5
  GI50: 25.1 µM
  LC50: > 100 µM
SK-MEL-5; read-out: Log TGI (converted)
  TGI: 85.1 µM
MDA-MB-435
  GI50: 85.1 µM
  LC50: > 100 µM
MDA-MB-435; read-out: Log TGI (converted)
  TGI: > 100 µM
SF-268
  GI50: 45.7 µM
  LC50: > 100 µM
SF-268; read-out: Log TGI (converted)
  TGI: > 100 µM
U-251
  GI50: 28.8 µM
  LC50: > 100 µM
U-251; read-out: Log TGI (converted)
  TGI: > 100 µM
Pseudomonas aeruginosa
  MIC: > 25 µg/mL
M14
  GI50: 46.8 µM
  LC50: > 100 µM
M14; read-out: Log TGI (converted)
  TGI: > 100 µM
KM12
  GI50: 22.9 µM
KM12; [5]
  CC50: > 100 µM
KM12; read-out: Log TGI (converted)
  TGI: 49 µM
UACC-257
  GI50: 11.7 µM
  LC50: > 100 µM
UACC-257; read-out: Log TGI (converted)
  TGI: 52.5 µM
Bacillus subtilis
  MIC: 9 µg/mL (≈ 19.8 µM)
EKVX
  GI50: 29.5 µM
  LC50: > 100 µM
EKVX; read-out: Log TGI (converted)
  TGI: > 100 µM
HT-29
  GI50: 21.9 µM
  LC50: > 100 µM
HT-29; read-out: Log TGI (converted)
  TGI: 57.5 µM
[4]
  GI50: 30.9 µM
[4]; [5]
  CC50: > 100 µM
[4]; read-out: Log TGI (converted)
  TGI: > 100 µM
A498
  GI50: 17.4 µM
  LC50: 77.6 µM
A498; read-out: Log TGI (converted)
  TGI: 36.3 µM
Hs-578T
  GI50: 28.2 µM
Hs-578T; [5]
  CC50: > 100 µM
Hs-578T; read-out: Log TGI (converted)
  TGI: > 100 µM
RXF 393
  GI50: 11.5 µM
  LC50: 66.1 µM
RXF 393; read-out: Log TGI (converted)
  TGI: 27.5 µM
ACHN
  GI50: 45.7 µM
  LC50: > 100 µM
ACHN; read-out: Log TGI (converted)
  TGI: > 100 µM
DU-145
  GI50: 22.9 µM
  LC50: > 100 µM
DU-145; read-out: Log TGI (converted)
  TGI: 55 µM
CCRF-CEM
  LC50: > 100 µM
CCRF-CEM; read-out: Log TGI (converted)
  TGI: > 100 µM
CCRF-CEM; read-out: pGI50 (converted)
  GI50: 20.9 µM
OVCAR-8
  GI50: 26.9 µM
OVCAR-8; [5]
  CC50: > 100 µM
OVCAR-8; read-out: Log TGI (converted)
  TGI: > 100 µM
COLO 205
  GI50: 16.2 µM
  LC50: > 100 µM
COLO 205; read-out: Log TGI (converted)
  TGI: 51.3 µM
K562
  GI50: 20 µM
  LC50: > 100 µM
K562; read-out: Log TGI (converted)
  TGI: 83.2 µM

Reference: ChEMBL document CHEMBL1144562, “Synthesis of a new class of 2-anilino substituted nicotinyl arylsulfonylhydrazides as potential anticancer and antibacterial agents” (2007)
